Published values collected from several papers.
Protocols differ between the studies behind these lines.
Organism: Severe acute respiratory syndrome coronavirus 2

CN(C)CCC=C1c2ccccc2CCc2ccccc21 — IC50 (viral replication, inhibitor; A549-ACE2): 0.871 µM
CCc1nc(C(N)=O)c(Nc2ccc(N3CCC(N4CCN(C)CC4)CC3)c(OC)c2)nc1NC1CCOCC1 — IC50 (viral replication, inhibitor; Huh-7): 0.255 µM
COc1ccc(CN2CCN(Cc3ccccc3)CC2)cc1 — IC50 (viral replication; Vero C1008): 1.58 µM
CCN(CC)CCNC(=O)c1cc(Cl)c(N)cc1OC — IC50 (viral replication, inhibitor; Huh-7): 0.468 µM
Nc1nc(S[C@@H]2O[C@H](CO)[C@H](O)[C@H](O)[C@H]2O)[nH]c(=S)c1C(=O)Nc1ccccc1 — IC50 (viral replication; Vero C1008; 72 h): 18.5 µM
CCN(CC)CCOc1ccc(C(O)(Cc2ccc(Cl)cc2)c2ccc(C)cc2)cc1 (stereo not drawn) — IC50 (viral replication, inhibitor; Vero C1008): 4.68 µM
COc1c(O)cc2oc(-c3ccccc3)cc(=O)c2c1O — IC50 (viral replication, inhibitor; Vero C1008): 15.1 µM
Nc1nc(S)[nH]c(=S)c1C(=O)Nc1ccccc1 — IC50 (viral replication; Vero C1008; 72 h): 341 µM
C[C@]12C=CC(=O)C=C1CC[C@@H]1[C@@H]2[C@@H](O)C[C@@]2(C)[C@H]1C[C@H]1O[C@@H](C3CCCCC3)O[C@]12C(=O)CO — IC50 (viral replication; VeroE6/TMPRSS2): 8.1 µM
COc1c(C)c2c(c(O)c1C/C=C(\C)CCC(=O)OCCN1CCOCC1)C(=O)OC2 — IC50 (viral replication, inhibitor; Calu-3; 40 h): 2.15 µM
CC(=O)OC[C@H]1O[C@@H](Sc2nc(N)c(C(=O)Nc3ccccc3)c(=S)[nH]2)[C@H](OC(C)=O)[C@@H](OC(C)=O)[C@H]1OC(C)=O — IC50 (viral replication; Vero C1008; 72 h): 86 µM
COc1ccc([C@@H]2Sc3ccccc3N(CCN(C)C)C(=O)[C@@H]2OC(C)=O)cc1 — IC50 (viral replication, inhibitor; Vero C1008): > 45 µM
CCN(CC)CCCC(C)Nc1c2ccc(Cl)cc2nc2ccc(OC)cc12 (stereo not drawn) — IC50 (viral replication; Calu-3): > 50 µM
CCCCCCCCCC(=O)N[C@@H](Cc1c[nH]c2ccccc12)C(=O)N[C@H](CC(N)=O)C(=O)N[C@@H](CC(=O)O)C(=O)N[C@@H]1C(=O)NCC(=O)N[C@@H](CCCN)C(=O)N[C@@H](CC(=O)O)C(=O)N[C@H](C)C(=O)N[C@@H](CC(=O)O)C(=O)NCC(=O)N[C@H](CO)C(=O)N[C@@H]([C@H](C)CC(=O)O)C(=O)N[C@@H](CC(=O)c2ccccc2N)C(=O)O[C@@H]1C — IC50 (viral replication, inhibitor; Vero; 24 h): > 0.4 µg/mL
CN1[C@@H]2CC[C@H]1C[C@@H](OC(c1ccccc1)c1ccc(Cl)cc1)C2 (stereo partly drawn) — IC50 (cytopathic effect; Vero C1008; 72 h): 8.9 µM
COc1cccc2c1CCCC2CCCN1CCN(C2CCCCC2)CC1 (stereo not drawn) — IC50 (viral replication, inhibitor; A549-ACE2): 0.407 µM
Nc1nc2nc[nH]c2c(=S)[nH]1 — IC50 (viral replication, inhibitor; Huh-7): 0.178 µM
CC(C)c1nc(CN(C)C(=O)N[C@H](C(=O)N[C@@H](Cc2ccccc2)C[C@H](O)[C@H](Cc2ccccc2)NC(=O)OCc2cncs2)C(C)C)cs1 — IC50 (viral replication, inhibitor; Vero C1008): 11.7 to 19.9 µM
Fc1ccc(-n2cc(CCCCN3CCC4(CC3)OCc3ccccc34)c3ccccc32)cc1 — IC50 (viral replication, inhibitor; A549-ACE2): 2.04 µM
COC(=O)Nc1nc2ccc(C(=O)c3ccccc3)cc2[nH]1 — IC50 (viral replication, inhibitor; Vero C1008): 0.25 to 1.2 µM
CC[C@@H](C)[C@@H]1NC(=O)[C@@H]2CCCN2C(=O)[C@H](Cc2ccccc2)N(C)C(=O)[C@H](Cc2ccccc2)NC(=O)[C@H](C(C)C)N(C)C(=O)[C@@H]([C@H](C)CC)OC(=O)[C@H](C(C)(C)O)N(C)C(=O)[C@H](CC(C)C)NC(=O)[C@H](C(C)C)N(C)C1=O — IC50 (viral replication, inhibitor; Calu-3; 40 h): 4.53 µM
CC[C@H](C)[C@H]1C(=O)N2CCC[C@H]2C(=O)O[C@H](C(C)(C)C)C[C@@H](C)C[C@H](O)[C@H](C)C2=N[C@@H](CCC(=O)N[C@@H](Cc3ccc(OC)cc3)C(=O)N(C)[C@@H](C)C(=O)N1C)CS2 — IC50 (viral replication, inhibitor; Vero C1008): 0.17 µM
Cc1ccc(NC(=O)c2c(N)nc(S[C@@H]3O[C@H](CO)[C@@H](O)[C@H](O)[C@H]3O)[nH]c2=S)cc1 — IC50 (viral replication; Vero C1008; 72 h): 73.7 µM
CC(C)(C)[C@]1(O)CCN2C[C@H]3c4ccccc4CCc4cccc(c43)[C@@H]2C1 — IC50 (viral replication; Vero C1008): 6.17 µM
CC(=O)OC[C@H]1O[C@@H](Sc2nc(N)c(C(=O)Nc3ccc(Cl)cc3)c(=S)[nH]2)[C@H](OC(C)=O)[C@@H](OC(C)=O)[C@@H]1OC(C)=O — IC50 (viral replication; Vero C1008; 72 h): 77.4 µM
CCOP(=O)(OCC)N1C/C(=C\c2ccc(F)cc2)C(=O)C2(C1)C(c1ccc(F)cc1)CN(C)C21C(=O)Nc2ccc(Cl)cc21 (stereo not drawn) — IC50 (viral replication, inhibitor; Vero C1008; 72 h): 13.5 µM
CCCC(CCC)C(=O)O — IC50 (viral replication, inhibitor; Huh-7): > 2 µM
Nc1nc(S[C@@H]2O[C@H](CO)[C@H](O)[C@H](O)[C@H]2O)[nH]c(=S)c1C(=O)Nc1ccc(Cl)cc1 — IC50 (viral replication; Vero C1008; 72 h): 15.4 µM
CN(C)CCCN1c2ccccc2Sc2ccc(Cl)cc21 — IC50 (viral replication, inhibitor; Vero C1008): 3.14 µM
CCN(CC)CCOc1ccc(C(O)(Cc2ccc(Cl)cc2)c2ccc(C)cc2)cc1 (stereo not drawn) — IC50 (viral replication; Vero C1008): 0.759 µM
CCCCCCCCCCCCCCCC(=O)N[C@H]1C[C@@H](O)[C@@H](O)NC(=O)[C@@H]2[C@@H](O)[C@@H](C)CN2C(=O)[C@H]([C@@H](C)O)NC(=O)[C@H]([C@H](O)[C@@H](O)c2ccc(O)cc2)NC(=O)[C@@H]2C[C@@H](O)CN2C(=O)[C@H]([C@@H](C)O)NC1=O — IC50 (viral replication, inhibitor; Vero; 24 h): 1.3 µg/mL
Clc1ccc(C(Cn2ccnc2)OCc2ccsc2Cl)c(Cl)c1 (stereo not drawn) — IC50 (viral replication, inhibitor; Calu-3; 40 h): 2.43 µM
O=C1CCC(N2C(=O)c3ccccc3C2=O)C(=O)N1 (stereo not drawn) — IC50 (viral replication, inhibitor; Huh-7): > 2 µM
CNc1ccc2oc(C[C@H]3O[C@@]4(CC[C@H]3C)O[C@H]([C@H](C)C(=O)c3ccc[nH]3)[C@H](C)C[C@H]4C)nc2c1C(=O)O — IC50 (viral replication, inhibitor; Calu-3; 40 h): 1.55 µM
COC(=O)c1ccc2c(c1)NC(=O)/C2=C(\Nc1ccc(N(C)C(=O)CN2CCN(C)CC2)cc1)c1ccccc1 — IC50 (viral replication, inhibitor; Huh-7): > 2 µM
CC(CN1c2ccccc2Sc2ccccc21)N(C)C (stereo not drawn) — IC50 (viral replication, inhibitor; Vero C1008): 9.21 µM
Nc1c2ccccc2nc2ccccc12 — IC50 (viral replication, inhibitor; Calu-3; 40 h): 4.44 µM
NC(=O)c1ncn([C@@H]2O[C@H](CO)[C@@H](O)[C@H]2O)n1 — IC50 (viral replication, inhibitor; Vero C1008): > 10 µM
CCOC(=O)N1CCC(=C2c3ccc(Cl)cc3CCc3cccnc32)CC1 — IC50 (viral replication, inhibitor; Huh-7): > 2 µM
OC(c1cc(C(F)(F)F)nc2c(C(F)(F)F)cccc12)C1CCCCN1 (stereo not drawn) — IC50 (viral replication, inhibitor; Vero C1008): 7.11 µM
CC[C@@H]1C[C@]1(NC(=O)[C@@H]1C[C@@H]2CN1C(=O)[C@H](C(C)(C)C)NC(=O)OCC(C)(C)CCCCc1cccc3c1CN(C3)C(=O)O2)C(=O)NS(=O)(=O)C1CC1 — IC50 (viral replication; HEK-293T): 3 µM
CN(C)CCCN1c2ccccc2Sc2ccc(Cl)cc21 — IC50 (viral replication, inhibitor; A549-ACE2): 2.24 µM
N=C(N)NCCN1CCCCCCC1 — IC50 (viral replication, inhibitor; Huh-7): > 2 µM
COc1ccc2c(O[C@@H]3C[C@H]4C(=O)N[C@]5(C(=O)NS(=O)(=O)C6CC6)C[C@H]5/C=C\CCCCN(C)C(=O)[C@@H]4C3)cc(-c3nc(C(C)C)cs3)nc2c1C — IC50 (viral replication; HEK-293T): 2.3 µM
Cc1cccc(/C=N/Nc2cc(N3CCOCC3)nc(OCCc3ccccn3)n2)c1 — IC50 (viral replication, inhibitor; Vero C1008): 0.012 µM
COc1cc2c(cc1OC)CN(CCc1ccc(NC(=O)c3cccc4c(=O)c5cccc(OC)c5[nH]c34)cc1)CC2 — IC50 (viral replication, inhibitor; A549-ACE2): 3.89 µM
C[C@H](Nc1nc(N2CCNCC2)nc2ccccc12)c1ccccc1 — IC50 (cytopathic effect; Vero C1008; 72 h): 10 µM
C=C[C@@H]1C[C@]1(NC(=O)[C@@H]1C[C@@H](Oc2ncc(OC)c3ccc(Cl)cc23)CN1C(=O)[C@@H](NC(=O)OC(C)(C)C)C(C)(C)C)C(=O)NS(=O)(=O)C1CC1 — IC50 (viral replication; HEK-293T): 48.4 µM
